Screening data deposited in PubChem BioAssay by several laboratories.
Hits are enriched below; roughly 1.9% of the tested compounds scored in any of these assays.
SR-BI uptake up: activators of SR-BI mediated HDL lipid uptake | AID 504775 | CHO ldlA[mSR-BI] cells, DiI-HDL uptake fluorescence, 3 h; 100 = double the neutral-control signal | activation, % at 12.5 µM | 320,000 tested, 0.096% active;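 active = mean replicate activation of at least 60% and every replicate at or above 60%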;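 note: 0% = median plate neutral-control signal and 100% = twice that signal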
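material = CHO ldlA[mSR-BI] cells | medium = Ham's F12 with 0.5% BSA, HEPES 25 mM, pH 7.4 | reagent = fluorescent DiI-HDL, 10 µg/mL final | compound dosing = single-point compound dose | incubation = 3 h, 37 °C | measured by = bottom-read fluorescence, 550/595 nm | measure = HDL uptake via cellular fluorescence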
SR-BI HDL uptake: blocks mouse SR-BI lipid uptake from DiI-HDL. ldlA[mSR-BI] CHO cells, DiI-HDL uptake fluorescence, 3 h. inhibition, % at 12.5 µM. Q61009. 320,000 tested, 0.96% active;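 active = mean replicate inhibition of at least 70% and a set share of replicates each scoring 70 or more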;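 note: 0% = median of neutral control wells and 100% = median of positive control wells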
Target sequence (Q61009 whole entry, looked up): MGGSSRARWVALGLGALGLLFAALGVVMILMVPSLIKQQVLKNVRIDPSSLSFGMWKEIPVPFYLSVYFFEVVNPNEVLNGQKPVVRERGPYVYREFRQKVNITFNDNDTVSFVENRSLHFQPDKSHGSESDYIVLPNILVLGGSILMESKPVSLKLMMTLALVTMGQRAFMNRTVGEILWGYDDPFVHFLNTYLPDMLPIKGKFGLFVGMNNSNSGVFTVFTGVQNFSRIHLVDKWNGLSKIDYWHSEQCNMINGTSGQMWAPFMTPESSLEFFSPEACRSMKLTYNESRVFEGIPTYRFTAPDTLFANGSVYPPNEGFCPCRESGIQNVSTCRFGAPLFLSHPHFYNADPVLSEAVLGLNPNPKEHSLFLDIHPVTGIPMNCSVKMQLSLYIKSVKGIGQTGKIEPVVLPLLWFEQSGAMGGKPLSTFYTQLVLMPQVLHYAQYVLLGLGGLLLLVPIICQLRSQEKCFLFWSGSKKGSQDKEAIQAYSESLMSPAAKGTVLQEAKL
GRK2 inh: human GRK2 inhibition via aptamer displacement | 330,000 tested, 0.59% active | bead flow cytometry, FAM-aptamer displacement from GRK2 | inhibition of aptamer binding, % at 10 µM | P25098 | AID 488847;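 active = inhibition of aptamer binding above 40%, roughly 3 SD of noise, on plates passing a quality check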;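 note: median bead fluorescence of bound FAM aptamer so fluorescent compounds give negative values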
Rin1-Abl PPI inh: inhibitors of human Rin1-Abl protein interaction. P00519+Q13671. TR-FRET Rin1/Abl binding, biochemical. inhibition, % at 7.35 µM. 360,000 tested, 0.4% active; in the data active = inhibition above about 5%, passing the limit was not always enough
Starred values were filed as active, the others as inactive.

For CCOc1ccccc1NC(=O)c1cc(-c2cc(OC)c(OC)c(OC)c2)nc2ccccc12 the results were SR-BI uptake up -72, SR-BI HDL uptake 72*, GRK2 inh 4 and Rin1-Abl PPI inh 0.
Cc1nnc(SCC(=O)NC2CCS(=O)(=O)C2)n1Cc1ccccc1 (centres undefined) was read as SR-BI uptake up 66*, SR-BI HDL uptake -66, GRK2 inh 0 and Rin1-Abl PPI inh 2.
`Nc1nc(SCc2ccc(Cl)cc2Cl)c2ncn(C3OC(CO)C(O)C3O)c2n1` (centres undefined) gave SR-BI uptake up 12, SR-BI HDL uptake -12 and Rin1-Abl PPI inh 0.
For Cc1cccc(/C=C2\Sc3ccc(C(=O)NCC4CCCO4)cc3N(C)C2=O)c1 (centres undefined) the results were SR-BI uptake up -92, SR-BI HDL uptake 92*, GRK2 inh 2 and Rin1-Abl PPI inh 0.
For CC1(C)NC(=O)N(CC(=O)OCC(=O)c2ccc(F)cc2)C1=O the results were SR-BI uptake up 152*, SR-BI HDL uptake -152, GRK2 inh 1 and Rin1-Abl PPI inh 4.
COc1cc(C)c(NC(=O)c2cccc(S(=O)(=O)N3CCCC3)c2)cc1OC was read as SR-BI uptake up -86, SR-BI HDL uptake 86*, GRK2 inh 3 and Rin1-Abl PPI inh 3.
`Cc1ccccc1NC(=O)Cc1nc(COC(=O)c2cc(Br)ccc2O)cs1` gave SR-BI uptake up 8, SR-BI HDL uptake -8, GRK2 inh 0 and Rin1-Abl PPI inh -1.
`Oc1ccc(N=C/C=C/c2cccc(Br)c2)cc1-c1nc2ccccc2s1` gave SR-BI uptake up -23, SR-BI HDL uptake 23, GRK2 inh 85* and Rin1-Abl PPI inh -6.
Screening O=C(Nc1cc(Cl)ccc1Cl)c1noc2c1CCCC2 returned SR-BI uptake up -3, SR-BI HDL uptake 3, GRK2 inh 0 and Rin1-Abl PPI inh -1.
`O=C(O)c1ccccc1-c1ccccc1C(=O)Nc1ccc(F)cc1` gave SR-BI uptake up -20, SR-BI HDL uptake 20, GRK2 inh 5 and Rin1-Abl PPI inh 4.
For Cc1cccc(-c2cnc(C(O)c3ccc(F)c(C)c3)[nH]2)c1 (centres undefined) the results were Rin1-Abl PPI inh -3.
O=C(Nc1ccc(NC(=O)C2CC2)cn1)c1ccccc1 was read as SR-BI uptake up 6, SR-BI HDL uptake -6, GRK2 inh 1 and Rin1-Abl PPI inh -2.
CC(Sc1nc(-c2ccccc2)cc(C(F)(F)F)n1)C(=O)N1CCOCC1 (centres undefined) was read as SR-BI uptake up -93, SR-BI HDL uptake 93*, GRK2 inh 0 and Rin1-Abl PPI inh 1.
`CC(C)C(C(=O)O)N1CCS(=O)(=O)CC1` (centres undefined) gave SR-BI uptake up 12, SR-BI HDL uptake -12, GRK2 inh 4 and Rin1-Abl PPI inh 4.
For CC(=O)Nc1cc(-c2cccc(F)c2)cn2c(-c3ccccc3)cnc12 the results were Rin1-Abl PPI inh -3.
Screening COc1ccccc1CN1CC(C(=O)NCc2cc(C(C)C)no2)CCC1=O (centres undefined) returned SR-BI uptake up 20, SR-BI HDL uptake -20, GRK2 inh 1 and Rin1-Abl PPI inh 1.
`CCC(=O)Nc1ccc(NC(=S)NC(=O)/C=C/c2ccco2)cc1` gave SR-BI uptake up -89, SR-BI HDL uptake 89*, GRK2 inh 3 and Rin1-Abl PPI inh -2.
O=C(/C=C/[C@H]1O[C@@H](n2ccc(=O)[nH]c2=O)[C@H](O)[C@@H]1O)NCc1ccccc1 was read as Rin1-Abl PPI inh 0.
CC1(Cc2cccc(F)c2)C(=O)Nc2ccc(OC(F)(F)F)cc21 (centres undefined) was read as Rin1-Abl PPI inh -1.
`O=C(Oc1cccc2ccccc12)c1ccccc1` gave SR-BI uptake up 4, SR-BI HDL uptake -4 and Rin1-Abl PPI inh -1.
For Cc1ccc2nc(NNC(=O)c3ccc(S(=O)(=O)N4CCc5ccccc5C4)cc3)sc2c1 the results were SR-BI uptake up -119, SR-BI HDL uptake 119*, GRK2 inh 0 and Rin1-Abl PPI inh 2.
CCOC(=O)Nc1ccc2c(c1)C(=NNC(N)=S)c1ccccc1-2 was read as SR-BI uptake up -83, SR-BI HDL uptake 83* and Rin1-Abl PPI inh -4.
For COc1ccccc1NC(=O)c1ccc(NC(=O)c2cc3c(s2)CCC3)cc1 the results were SR-BI uptake up -73, SR-BI HDL uptake 73*, GRK2 inh 0 and Rin1-Abl PPI inh 2.
For Cc1ccccc1CNC(=O)c1csc([C@@H]2C[C@H](O)[C@@H](CO)O2)n1 the results were Rin1-Abl PPI inh 0.
Fc1ccc(-c2cc3nc(-c4ccccc4)cc(N4CCOCC4)n3n2)cc1 was read as SR-BI uptake up -73, SR-BI HDL uptake 73*, GRK2 inh 0 and Rin1-Abl PPI inh -1.
